Assay [1] can be described thus: reducers of endogenous Her2 protein level, primary screen, SKBR3 breast tumor cells, AlphaScreen, ATP viability (AID 461;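 active = Her2 level under about 52% in both replicate screens, with viability over 70% of control, limit read from the data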;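 as to Her2 level: lower value means less Her2 protein in the cells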;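 as to viability: percent of carrier control wells set as 100% viability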). As to conditions: 18-24 h, measured here: SKBR3 viability, ATP luminescence, at 10 µM.
Assay [2] deals with Receptor tyrosine-protein kinase erbB-2 (Homo sapiens) (UniProt P04626). The description is as above. The note with it: 18-24 h, at 10 µM, stronger effect = lower value.
Assay [3] can be described thus: SK-BR-3 cell growth inhibitors, pilot screen, 24 h, human (AID 572;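 active = viability at or below 10% of carrier control in both of two separate runs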;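 also: compound exposure lasted between 18 and 24 h rather than exactly 24 h; 100% = carrier-treated control wells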). As to conditions: SK-BR-3 viability, CellTiter-Glo luminescence, at 10 µM, stronger effect = lower value. A general note: ATP-based viability assays read luminescence as a measure of living cells.
Assay [4] is described as follows: HUVEC growth inhibition – cell-based, human, primary screen (AID 575;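 active = viability at or below 30% in both replicate assays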;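 also: 100% = median of untreated cell wells with 0.1% DMSO on each plate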). The note with it: HUVEC proliferation, CellTiter-Glo luminescence, 72 h; at 10 µM; stronger effect = lower value. The gist of the method:
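System: primary human umbilical vein endothelial cells; Quantity: 1250 endothelial cells in each well; Buffer or medium: supplemented EBM, 2% fetal bovine serum; Doses: one dose, 10 µM final, 0.1% DMSO; Incubation: 72 h compound incubation; Technique: ATP-based CellTiter-Glo luminescent read; Evaluation: percent of median DMSO-control luminescence; Controls: vehicle and MePR control wells.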

Assay [5] is described as follows: growth inhibitors of H69AR lung tumor, primary screen, human, duplicate replicates (AID 580).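 Also: 100% = mean luminescence of untreated wells and 0% = no signal.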 The note with it: H69AR lung tumor cells viability, ATP luminescence, 72 h; at 10 µM; stronger effect = lower value.
Assay [6] can be described thus: reversal of MRP1-mediated doxorubicin resistance, pilot screen, H69AR cells, doxorubicin co-treatment (AID 601;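 active = viability loss from added drug above about 55%, and viability with drug at most 40%, in both replicates, limit read from the data, passing the limit was not always enough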). The note with it: CellTiter-Glo, 72 h, at 10 µM; for differential viability (reversal): stronger effect = higher value.
Assay [7] in a line: 384-well plate pilot, post-Golgi transport modulator project, inhibition of yeast transport mutant growth (AID 636; in the data active = inhibition above about 31%). The note with it: absorbance 615 nm, about 18 h, stronger effect = higher value.
The nature of assay [8]: growth suppression of yeast trafficking mutant, preliminary HTS, modulators of trafficking downstream of Golgi apparatus project, 1536-format plate, OD 615 nm (AID 637; in the data active = inhibition above about 30%). The note with it: yeast transport mutant growth, absorbance 615 nm, 18 h; stronger effect = higher value.
Where [9] appears, read: H69AR cells + 2 uM doxorubicin, measured here: viability with 2 uM doxorubicin, stronger effect = lower value.
[10] abbreviates: H69AR cells, compound alone cytotoxicity.

The source made the active and inactive calls.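 The calls were made as follows, unless noted: active = viability at or under a set limit in both replicates, limit being median viability minus 3 SD (cut at about 48% in these data, passing the limit was not always enough); inconclusive = at or under the limit in just one replicate; inactive = at or above the limit in both replicates.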

Sequence of Receptor tyrosine-protein kinase erbB-2 (Homo sapiens) (P04626 whole entry, looked up): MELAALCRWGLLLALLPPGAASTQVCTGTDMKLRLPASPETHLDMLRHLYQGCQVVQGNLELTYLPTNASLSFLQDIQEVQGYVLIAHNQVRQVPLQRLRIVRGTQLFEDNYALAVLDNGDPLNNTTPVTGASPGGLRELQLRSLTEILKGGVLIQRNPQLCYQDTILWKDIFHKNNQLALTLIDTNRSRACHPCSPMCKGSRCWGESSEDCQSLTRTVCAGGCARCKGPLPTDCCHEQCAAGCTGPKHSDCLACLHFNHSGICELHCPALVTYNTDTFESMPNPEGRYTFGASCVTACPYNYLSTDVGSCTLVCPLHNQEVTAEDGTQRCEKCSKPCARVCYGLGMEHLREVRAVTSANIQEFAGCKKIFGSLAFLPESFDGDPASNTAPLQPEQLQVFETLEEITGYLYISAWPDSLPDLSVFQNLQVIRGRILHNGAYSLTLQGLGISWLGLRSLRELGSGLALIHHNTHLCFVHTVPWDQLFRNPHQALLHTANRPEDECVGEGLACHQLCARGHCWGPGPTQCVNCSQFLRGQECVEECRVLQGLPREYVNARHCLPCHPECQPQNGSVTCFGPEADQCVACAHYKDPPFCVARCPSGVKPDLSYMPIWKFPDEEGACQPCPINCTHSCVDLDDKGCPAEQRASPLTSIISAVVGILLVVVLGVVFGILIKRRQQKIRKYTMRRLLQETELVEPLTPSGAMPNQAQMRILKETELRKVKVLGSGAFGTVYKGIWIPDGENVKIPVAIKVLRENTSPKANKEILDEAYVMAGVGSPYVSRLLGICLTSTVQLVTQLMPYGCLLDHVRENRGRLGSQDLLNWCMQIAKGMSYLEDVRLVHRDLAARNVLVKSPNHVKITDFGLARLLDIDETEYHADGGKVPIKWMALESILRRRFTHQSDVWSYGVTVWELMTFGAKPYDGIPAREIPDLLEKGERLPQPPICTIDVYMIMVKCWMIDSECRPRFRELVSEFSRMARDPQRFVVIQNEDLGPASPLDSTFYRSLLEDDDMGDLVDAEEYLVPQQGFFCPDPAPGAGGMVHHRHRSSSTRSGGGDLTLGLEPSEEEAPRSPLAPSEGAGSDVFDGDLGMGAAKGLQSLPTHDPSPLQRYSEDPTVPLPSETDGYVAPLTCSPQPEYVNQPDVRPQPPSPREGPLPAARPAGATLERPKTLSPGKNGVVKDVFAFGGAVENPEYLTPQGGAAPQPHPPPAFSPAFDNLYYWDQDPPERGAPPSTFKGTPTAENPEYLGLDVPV

On to `COC(=O)c1ccc(C)c(NS(=O)(=O)c2ccc3c(c2)OCCO3)c1`, for which the viability is 87.5% in assay [1]; 87.5% (inactive) in assay [3]; 49.2% (inactive) in assay [4]; 35% (active) in assay [5]; 72% in assay [6] (setting [9]); 35% in assay [6] (setting [10]). Besides, the Her2 level in assay [2] was 74% (inactive). Further, the differential viability (reversal) in assay [6] (H69AR cells + 2 uM doxorubicin) is -37% (inactive). Besides, the results for the inhibition in assay [7] and in assay [8] were 1.54% (inactive) and -3.67% (inactive), respectively.

In the case of `Cc1ccnc(NC(=O)CCC(=O)N(CC(=O)NC(C)(C)C)C2CCCC2)c1`, the viability in assay [1] was 108%; in assay [3], 108% (inactive); in assay [4] it was 92.7% (inactive); in assay [5] it was 93.2% (inactive); in assay [6] (setting [9]), 92.6%; in assay [6] (setting [10]) it was 93.2%. For the same compound, the Her2 level in assay [2] is 99.5% (inactive). Further, the differential viability (reversal) in assay [6] (H69AR cells + 2 uM doxorubicin) was 0.62% (inactive). Also, the inhibition in assay [7] was -4.94% (inactive); in assay [8], 5.56% (inactive).

Consider `COc1ccc(NC(=O)c2cc(C(C)C)on2)c(OC)c1`, for which the viability in assay [1] is 93.5%; in assay [3], 93.5% (inactive); in assay [4] it was 79.5% (inactive); in assay [5] it was 88% (inactive); in assay [6] (setting [9]), 90.6%; in assay [6] (setting [10]) it was 88%. The Her2 level in assay [2] is 85.5% (inactive). Further, the differential viability (reversal) in assay [6] (H69AR cells + 2 uM doxorubicin) is -2.67% (inactive). Also, the inhibition in assay [7] was 0.51% (inactive); in assay [8] it was -2% (inactive).

With `CC(C)(C)Nc1nc(OCC(F)(F)F)nc(OCC(F)(F)F)n1`, the viability was 108% in assay [1]; 108% (inactive) in assay [3]; 98.8% (inactive) in assay [4]; 89.1% (inactive) in assay [5]; 90.1% in assay [6] (setting [9]); 89.1% in assay [6] (setting [10]). The Her2 level in assay [2] is 89% (inactive). Besides, in assay [6] (H69AR cells + 2 uM doxorubicin), the differential viability (reversal) was -0.98% (inactive). The inhibition was -5.26% (inactive) in assay [7] and -10.6% (inactive) in assay [8].

As to `O=S(=O)(NCCc1csc(-c2ccccc2)n1)c1ccc2c(c1)OCCO2`, the viability in assay [1] is 103%; in assay [3], 103% (inactive); in assay [4], 101% (inactive); in assay [5], 93.6% (inactive); in assay [6] (setting [9]), 89%; in assay [6] (setting [10]), 93.6%. For the same compound, in assay [2], the Her2 level was 76% (inactive). Besides, in assay [6] (H69AR cells + 2 uM doxorubicin), the differential viability (reversal) was 4.63% (inactive). The inhibition in assay [7] was -1.97% (inactive); in assay [8] it was 4.59% (inactive).

For the compound `CCN(CC)S(=O)(=O)c1ccc(Cl)c(C(=O)OC)c1`, the viability in assay [1] is 97%; in assay [3], 97% (inactive); in assay [4] it was 99% (inactive); in assay [5] it was 95.7% (inactive); in assay [6] (setting [9]) it was 91%; in assay [6] (setting [10]) it was 95.7%. Besides, the Her2 level in assay [2] is 93% (inactive). Further, in assay [6] (H69AR cells + 2 uM doxorubicin), the differential viability (reversal) was 4.65% (inactive). The inhibition in assay [7] was -1.87% (inactive); in assay [8], 2.9% (inactive).

Take `CC1=C(C(=O)OCc2ccccc2)C(c2ccc(C)o2)C2=C(CCCC2=O)N1` (stereo not given): the viability in assay [1] was 72%; in assay [3], 72% (inactive); in assay [4] it was 113% (inactive); in assay [5], 103% (inactive); in assay [6] (setting [9]), 89.1%; in assay [6] (setting [10]), 103%. In addition, in assay [2], the Her2 level was 88% (inactive). In assay [6] (H69AR cells + 2 uM doxorubicin), the differential viability (reversal) is 13.5% (inactive). In addition, the values for the inhibition in assay [7] and in assay [8] were -6.89% (inactive) and 6.07% (inactive), respectively.

Regarding `Cc1c(NC(=O)CSc2nnc3sc4ccccc4n23)c(=O)n(-c2ccccc2)n1C`, the viability in assay [1] is 94%; in assay [3], 94% (inactive); in assay [4], 106% (inactive); in assay [5], 90.4% (inactive); in assay [6] (setting [9]) it was 89.6%; in assay [6] (setting [10]), 90.4%. Further, the Her2 level in assay [2] was 92.5% (inactive). The differential viability (reversal) in assay [6] (H69AR cells + 2 uM doxorubicin) was 0.76% (inactive). In addition, the inhibition in assay [7] is 0.65% (inactive); in assay [8] it was -2.79% (inactive).

Regarding `CC1=C(C#N)C(c2ccoc2)C(C(=O)OCc2ccccc2)=C(N)S1` (stereo not given), the viability in assay [1] is 100%; in assay [3], 100% (inactive); in assay [4], 99.5% (inactive); in assay [5] it was 91.6% (inactive); in assay [6] (setting [9]), 92.4%; in assay [6] (setting [10]), 91.6%. Moreover, the Her2 level in assay [2] is 88% (inactive). Besides, the differential viability (reversal) in assay [6] (H69AR cells + 2 uM doxorubicin) is -0.82% (inactive). Also, the inhibition in assay [7] was -3.95% (inactive); in assay [8], 0% (inactive).

As for `COc1cc2nc(C3CCC3)n(NC(=O)C3CCCC(OC)C3)c(=O)c2cc1OC` (stereo not given), the viability in assay [1] is 100%; in assay [3], 100% (inactive); in assay [4] it was 117% (inactive); in assay [5] it was 92.2% (inactive); in assay [6] (setting [9]), 97.5%; in assay [6] (setting [10]), 92.2%. Moreover, in assay [2], the Her2 level was 110% (inactive). In assay [6] (H69AR cells + 2 uM doxorubicin), the differential viability (reversal) is -5.31% (inactive). The inhibition in assay [7] was -9.86% (inactive); in assay [8], -0.67% (inactive).

For `COc1cccc(-c2cc(C(=O)Nc3cc(OC)c(OC)c(OC)c3)no2)c1`, the viability in assay [1] was 106%; in assay [3], 106% (inactive); in assay [4], 57.5% (inactive); in assay [5], 16.6% (active); in assay [6] (setting [9]), 88.6%; in assay [6] (setting [10]) it was 16.6%. The Her2 level in assay [2] is 99.5% (inactive). For the same compound, in assay [6] (H69AR cells + 2 uM doxorubicin), the differential viability (reversal) is -72% (inactive). The inhibition is -4.59% (inactive) in assay [7] and -3.11% (inactive) in assay [8].

Turning to `CCOc1ccc(S(=O)(=O)N2CCN(C(=O)c3cccn3C)CC2)cc1`, the viability in assay [1] was 101%; in assay [3] it was 101% (inactive); in assay [4], 101% (inactive); in assay [5] it was 97.3% (inactive); in assay [6] (setting [9]), 87.5%; in assay [6] (setting [10]), 97.3%. In assay [2], the Her2 level is 78.5% (inactive). Besides, the differential viability (reversal) in assay [6] (H69AR cells + 2 uM doxorubicin) was 9.79% (inactive). The results for the inhibition in assay [7] and in assay [8] were -9.04% (inactive) and -2.86% (inactive), respectively.

As to `CC(=O)OC1c2ccccc2C(=O)N1c1ccccc1C` (stereo not given), the viability was 100% in assay [1]; 100% (inactive) in assay [3]; 99.9% (inactive) in assay [4]; 105% (inactive) in assay [5]; 91.2% in assay [6] (setting [9]); 105% in assay [6] (setting [10]). The Her2 level in assay [2] was 106% (inactive). Further, the differential viability (reversal) in assay [6] (H69AR cells + 2 uM doxorubicin) is 14.2% (inactive). Also, the inhibition is 0.64% (inactive) in assay [7] and 0.83% (inactive) in assay [8].

Take `CCOC(=O)C(CC)Sc1nc2c(c(=O)[nH]c(=O)n2C)n1C/C=C(/C)Cl` (stereo not given): the viability in assay [1] is 97.5%; in assay [3] it was 97.5% (inactive); in assay [4], 89.9% (inactive); in assay [5], 84.9% (inactive); in assay [6] (setting [9]), 64.2%; in assay [6] (setting [10]), 84.9%. In addition, in assay [2], the Her2 level was 83% (inactive). Also, the differential viability (reversal) in assay [6] (H69AR cells + 2 uM doxorubicin) is 20.7% (inactive). For the same compound, the results for the inhibition in assay [7] and in assay [8] were -6.27% (inactive) and 3.93% (inactive), respectively.

Take `O=C(Nc1ccccc1N1CCN(C(=O)c2ccc(Cl)cc2)CC1)c1cc2ccccc2o1`: the viability in assay [1] is 69.5%; in assay [3], 69.5% (inactive); in assay [4], 67.8% (inactive); in assay [5], 85.5% (inactive); in assay [6] (setting [9]), 62.6%; in assay [6] (setting [10]) it was 85.5%. Moreover, the Her2 level in assay [2] was 79.5% (inactive). Further, in assay [6] (H69AR cells + 2 uM doxorubicin), the differential viability (reversal) is 22.9% (inactive). The inhibition in assay [7] was 2.53% (inactive); in assay [8], 0.81% (inactive).

Regarding `O=S(=O)(NCC1CCCO1)c1cccc(C(F)(F)F)c1` (stereo not given), the viability in assay [1] was 97%; in assay [3], 97% (inactive); in assay [4] it was 95.1% (inactive); in assay [5] it was 95.1% (inactive); in assay [6] (setting [9]), 88.4%; in assay [6] (setting [10]), 95.1%. Further, in assay [2], the Her2 level was 93.5% (inactive). In addition, in assay [6] (H69AR cells + 2 uM doxorubicin), the differential viability (reversal) is 6.7% (inactive). Further, the inhibition was -0.66% (inactive) in assay [7] and -5.64% (inactive) in assay [8].

As a reminder, the viability is a read-out of living cells in per cent, often relative to untreated cells. The term inhibition denotes the change of the read-out against control, counted positive when it falls.
